Screening results: PubChem, several laboratories
Sampled rows, rich in hits. Any-hit rate of the full collection: about 3%.
HIF act: HIF pathway transcriptional activation; U2OS HRE-luciferase reporter, luminescence; normalized: DMSO 0%, desferrioxamine 100%; 300,000 tested, 0.32% active; AID 1910; activation, % at 7.5 µM (by protocol);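 active means mean activation of at least 10% of the iron chelator positive control signal, with at least half of replicates also reaching 10%; inconclusive means mean and replicate majority disagree about reaching 10%; inactive means mean and most replicates under 10%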
V-ATPase pHluor: alters yeast V-ATPase proton transport; S. cerevisiae, pHLuorin cytosolic pH fluorescence; response, % at 10 µM; 350,000 tested, 0.37% active; in the data active means response mostly above about 7.3%, no sharp cut-off; inactive means mostly below about 5.4%; further: actives read high
Yeast superoxide: lowers age-related superoxide in aged yeast cells | AID 2690 | S. cerevisiae aged cells, superoxide DHE fluorescence; active compounds read low | superoxide response (% of plate mean), % at 10 µM | 330,000 tested, 0.18% active;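 active means superoxide response under a set limit, about three screen SD below normal, cut at about 65% in these data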;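 further: yeast aged for seven days with compound at 30 °C before DHE staining; 100% = average MFI of all compound-treated wells on the plate with controls excluded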
CendR NRP1 mod: modulators of CendR peptide binding to human neuropilin-1; inhibition, % at 25 µM; O14786; 360,000 tested, 0.85% active; FAM-RPARPAR peptide binding to NRP-1, fluorescence polarization;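 active means inhibition or corrected inhibition above about 18%, plus a signal ratio from 0.5 to 1.5, limit read from the data, passing the limit was not always enough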
Target sequence (O14786 whole entry, looked up): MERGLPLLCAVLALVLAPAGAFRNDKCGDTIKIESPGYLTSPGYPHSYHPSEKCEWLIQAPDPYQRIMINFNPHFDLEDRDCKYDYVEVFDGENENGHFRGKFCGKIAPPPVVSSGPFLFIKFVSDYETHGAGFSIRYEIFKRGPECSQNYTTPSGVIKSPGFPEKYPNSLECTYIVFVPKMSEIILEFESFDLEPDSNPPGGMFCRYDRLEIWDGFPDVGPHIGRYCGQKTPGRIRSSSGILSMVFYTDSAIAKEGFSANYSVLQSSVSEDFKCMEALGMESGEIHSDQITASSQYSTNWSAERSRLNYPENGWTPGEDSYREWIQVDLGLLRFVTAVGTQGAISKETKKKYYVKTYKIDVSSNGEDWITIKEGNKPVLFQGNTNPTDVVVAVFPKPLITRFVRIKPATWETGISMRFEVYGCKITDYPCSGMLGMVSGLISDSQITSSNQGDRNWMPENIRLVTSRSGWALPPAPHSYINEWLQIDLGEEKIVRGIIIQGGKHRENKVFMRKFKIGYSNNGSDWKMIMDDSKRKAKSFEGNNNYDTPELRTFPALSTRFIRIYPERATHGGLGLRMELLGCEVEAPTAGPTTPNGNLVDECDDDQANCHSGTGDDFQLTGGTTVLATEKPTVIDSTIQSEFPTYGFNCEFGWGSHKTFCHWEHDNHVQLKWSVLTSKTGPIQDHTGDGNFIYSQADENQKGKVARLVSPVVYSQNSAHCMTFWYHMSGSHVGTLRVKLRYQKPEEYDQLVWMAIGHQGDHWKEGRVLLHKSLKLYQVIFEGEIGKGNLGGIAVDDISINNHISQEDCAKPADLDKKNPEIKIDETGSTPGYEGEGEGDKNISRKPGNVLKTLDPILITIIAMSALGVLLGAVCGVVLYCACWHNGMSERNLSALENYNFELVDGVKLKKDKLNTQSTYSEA
T cruzi inh: T. cruzi replication inhibition | T. cruzi beta-gal in NIH3T3, luminescence, 90 h | inhibition, % (test concentration not listed) | 300,000 tested, 1.4% active | AID 1885;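 active means mean inhibition across valid replicates above about 55%, limit read from the data; inconclusive means mean below that limit but half or more replicates reach it; inactive means mean below it, under half of replicates reach it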;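 further: signal also drops with host cell toxicity which is not excluded here; 0% = plate median of DMSO wells and 100% = zero luminescence signal; higher percent means less beta-gal luminescence so fewer parasites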
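Material: NIH/3T3 host cells with β-galactosidase reporter T. cruzi; Input: 5,000 host fibroblasts per well; Medium: DMEM, 2% fetal bovine serum; Compound: 50 nL DMSO compound solution per well; Schedule: 3 h host attachment, then at least 90 h co-culture; Detection: luminescent β-galactosidase signal after 60 min lysis.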
AI-2 QS modul: Vibrio harveyi AI-2 quorum sensing modulation; Vibrio harveyi JMH597 AI-2 luminescence/OD600 ratio, 9 h; active compounds read low; strain lacks LuxN and CqsS sensors; 0 = neutral-control median; activity change, % at 7.5 µM; 300,000 tested, 0.4% active; AID 2094; in the data active means activity change below about -75%, passing the limit was not always enough; inconclusive means no clear call, values can overlap the other calls;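 further: luminescence divided by OD600 gain over 9 h not by final OD600 alone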
Active calls of the source: *.

For COc1ccccc1/C=C/C(=O)NCC(=O)N/N=C/c1ccccc1[N+](=O)[O-] the results were HIF act 0, V-ATPase pHluor 2, Yeast superoxide 109, CendR NRP1 mod 1, T cruzi inh 61* and AI-2 QS modul 3.
For CCC(CC)N1CCN(CC2CC=CCC2)CC1 (stereo unspecified) the results were HIF act 0, V-ATPase pHluor -3, Yeast superoxide 81, CendR NRP1 mod 23*, T cruzi inh 16 and AI-2 QS modul 4.
Screening O=C(Nc1cccc(C(F)(F)F)c1)C1CCCCC1 returned HIF act 0, V-ATPase pHluor 1, Yeast superoxide 111, CendR NRP1 mod -6, T cruzi inh -10 and AI-2 QS modul 21.
`C=CCN(CC=C)C(=S)Nc1ccc2nsnc2c1` gave HIF act 0, V-ATPase pHluor 0, Yeast superoxide 90, CendR NRP1 mod 30*, T cruzi inh -4 and AI-2 QS modul 29.
Screening Cc1ccc(Nc2cc(C)nc(NCc3ccccc3)n2)cc1 returned HIF act 0, V-ATPase pHluor 5, Yeast superoxide 81, CendR NRP1 mod -7, T cruzi inh 61* and AI-2 QS modul -92*.
Screening CCOc1ccccc1N(CC(=O)NCc1ccncc1)S(=O)(=O)c1ccccc1 returned HIF act 1, V-ATPase pHluor 0, Yeast superoxide 99, CendR NRP1 mod 1, T cruzi inh -3 and AI-2 QS modul 7.
Screening O=C(Nc1ccc(Cl)c(Cl)c1)OCc1cnc(Cl)s1 returned HIF act 0, V-ATPase pHluor 2, Yeast superoxide 104, CendR NRP1 mod 0, T cruzi inh 15 and AI-2 QS modul -53.
CC(C)Cn1cc(C(=O)N2CCC(C)CC2)c2c3ccccc3n(C)c2c1=O was read as HIF act 0, V-ATPase pHluor 4, Yeast superoxide 100, CendR NRP1 mod -5, T cruzi inh 41 and AI-2 QS modul 16.
For CC(=O)Nc1ccc(Oc2ccc([N+](=O)[O-])cc2Cl)cc1 the results were HIF act -1, V-ATPase pHluor -2, Yeast superoxide 104, CendR NRP1 mod 5, T cruzi inh 1 and AI-2 QS modul 18.
Screening CC(C)Oc1ccc(C(=O)O)cc1 returned HIF act 1, V-ATPase pHluor 0, Yeast superoxide 96, CendR NRP1 mod -8, T cruzi inh 7 and AI-2 QS modul 16.
`Cc1ccc(C(=O)O/N=C(\N)Cc2cccs2)c(Cl)c1` gave HIF act -1, V-ATPase pHluor 5, Yeast superoxide 110, CendR NRP1 mod -1, T cruzi inh 2 and AI-2 QS modul -89*.
`O=C(NCC(c1cccs1)N1CCOCC1)c1ccc([N+](=O)[O-])cc1` (stereo unspecified) gave HIF act 0, V-ATPase pHluor 4, Yeast superoxide 101, CendR NRP1 mod -1, T cruzi inh -10 and AI-2 QS modul 5.
`O=C(CCl)N1CCN(S(=O)(=O)c2ccc3c(c2)OCCCO3)CC1` gave V-ATPase pHluor 12, Yeast superoxide 137 and CendR NRP1 mod -1.
Screening Nc1nonc1-n1nnc(C(=O)N/N=C/c2cc(Br)ccc2O)c1CNc1ccccc1 returned HIF act 7, V-ATPase pHluor -4, Yeast superoxide 69, CendR NRP1 mod -1, T cruzi inh 59* and AI-2 QS modul 9.
`Cc1ccc2oc(=O)c(/C=C(\O)c3ccccc3)nc2c1` gave HIF act 1, V-ATPase pHluor 0, Yeast superoxide 96, CendR NRP1 mod 42*, T cruzi inh -4 and AI-2 QS modul 8.
C=CCNC(=S)N/N=C/c1ccc(OCc2ccccc2Cl)cc1 was read as HIF act 1, V-ATPase pHluor 1, Yeast superoxide 95, CendR NRP1 mod 4, T cruzi inh 65* and AI-2 QS modul 19.
Screening C(=N\Nc1nc2ccccc2[nH]1)/c1ccccn1 returned HIF act 4, V-ATPase pHluor 3, CendR NRP1 mod -6, T cruzi inh 69* and AI-2 QS modul 9.
